Test results from ChEMBL document CHEMBL3525967, “In vitro glucuronidation of the antibacterial triclocarban and its oxidative metabolites” (Drug Metab Dispos, 2012).

Legend:
[1] = test system: Liver microsome; assay: (§1) Drug metabolism in Sprague-Dawley rat liver microsomes after 30 mins by LC-ESI-MS analysis; format: ADME; details: microsomes, 0.5 h
Method in brief: (§2)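 2'-OH-TCC at 0.2, 0.5, 1, 2, 3, 5, 10 and 50 µM incubated with liver microsomes (alamethicin, MgCl2, saccharolactone, UDPGA; 37 °C), sampled at 5, 10, 15 and 30 min. Samples ≥5 µM diluted 1:9 in ACN; LC-ESI-MS. KM and vmax fitted from rate vs concentration; intrinsic clearance derived from these; mean and SD of three.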

[2] = as §1; format: ADME; details: Sprague-Dawley, liver microsomes; method in brief: as §2
[3] = test system: Liver microsome; assay: Intrinsic clearance in human liver microsomes after 30 mins by LC-ESI-MS analysis; format: ADME; details: 0.5 h; method in brief: as §2
[4] = Drug excretion in Swiss webster mouse urine assessed as 2'-O-glucuronide-triclocarban formation at 5 mg/kg, po by LC-MS analysis; format: ADME, organism-based; parameters: dose 5 mg/kg, route oral; details: in vivo
Method in brief: (§3)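 Mice were housed two per metabolic cage, with blank urine collected over the 24 h before dosing. TCC was given by oral gavage as a 1 mg/mL solution in 20/80 DMSO/PEG400 (v/v) at 5 mg/kg. Urine was collected at 0-24 h and 24-48 h and analysed by online LC-MS. Values are the mean of two independent experiments.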

[5] = Drug metabolism in B6C3F1 mouse liver microsomes assessed as N-glucuronide-triclocarban formation incubated for 5 mins prior to UDPGA addition measured after 30 mins by LC-UV-ESI-MS/MS analysis; format: ADME; details: 0.5 h
Method in brief: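 TCC was incubated at 10 µM (2% DMSO) in 100 mM phosphate pH 7.4 with alamethicin-treated microsomes or Supersomes, 10 mM MgCl2 and 10 mM saccharolactone. After 5 min pre-incubation at 37 °C, UDPGA was added to start the reaction. Protein was raised up to 2 mg/mL. Samples were quenched in ACN with 1 µM DCC internal standard, centrifuged, and N-glucuronides detected by LC-ESI-MS/MS in SRM mode.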

[6] = molecular target: T1, UDP-glucuronosyltransferase 1A6 (Homo sapiens, UniProt P19224); assay: Drug metabolism assessed as human UGT1A6-mediated N-glucuronide-triclocarban formation expressed in baculovirus infected insect sf9 cells incubated for 5 mins prior to UDPGA addition measured after 5 to 30 mins by LC-UV analysis; format: ADME
T1 sequence (P19224 whole entry): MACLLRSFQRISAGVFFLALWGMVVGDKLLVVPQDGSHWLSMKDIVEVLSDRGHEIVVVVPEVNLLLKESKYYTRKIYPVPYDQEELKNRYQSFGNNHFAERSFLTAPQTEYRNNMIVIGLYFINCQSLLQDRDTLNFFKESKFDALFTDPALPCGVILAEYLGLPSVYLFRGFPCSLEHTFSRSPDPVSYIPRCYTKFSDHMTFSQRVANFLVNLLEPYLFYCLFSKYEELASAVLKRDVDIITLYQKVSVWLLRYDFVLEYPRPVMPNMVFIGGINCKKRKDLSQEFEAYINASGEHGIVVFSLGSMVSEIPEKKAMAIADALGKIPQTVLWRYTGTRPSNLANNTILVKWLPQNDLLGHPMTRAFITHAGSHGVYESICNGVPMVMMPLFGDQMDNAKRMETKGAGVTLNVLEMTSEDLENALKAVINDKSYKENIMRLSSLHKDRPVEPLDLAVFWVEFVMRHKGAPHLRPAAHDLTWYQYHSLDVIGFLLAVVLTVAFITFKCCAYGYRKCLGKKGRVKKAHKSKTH
Method in brief: (§4)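 Microsomes or UGT Supersomes (5 µg protein) were held 15 min on ice with alamethicin in 100 mM potassium phosphate pH 7.4. TCC was added at 10 µM (2% DMSO) with 10 mM MgCl2 and 10 mM saccharolactone, pre-warmed 5 min at 37 °C, then started with UDPGA. Samples at 5, 10, 15 and 30 min were quenched in ACN. Product was read by LC-UV at 265 nm; rate came from regression over time, three incubations.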

[7] = Drug excretion in Sprague-Dawley rat urine assessed as 6-O-glucuronide-triclocarban formation at 1 mg/kg, po by LC-MS analysis; format: ADME, organism-based; parameters: dose 1 mg/kg, route oral; details: in vivo
[8] = Drug excretion in Swiss webster mouse urine assessed as N-glucuronide-triclocarban formation at 5 mg/kg, po by LC-MS analysis; format: ADME, organism-based; parameters: dose 5 mg/kg, route oral; details: in vivo; method in brief: as §3
[9] = molecular target: T2, UDP-glucuronosyltransferase 2B7 (Homo sapiens, UniProt P16662); assay: Drug metabolism assessed as human UGT2B7-mediated N'-glucuronide-triclocarban formation expressed in baculovirus infected insect sf9 cells incubated for 5 mins prior to UDPGA addition measured after 5 to 30 mins by LC-UV analysis; format: ADME; method in brief: as §4
T2 sequence (P16662 whole entry): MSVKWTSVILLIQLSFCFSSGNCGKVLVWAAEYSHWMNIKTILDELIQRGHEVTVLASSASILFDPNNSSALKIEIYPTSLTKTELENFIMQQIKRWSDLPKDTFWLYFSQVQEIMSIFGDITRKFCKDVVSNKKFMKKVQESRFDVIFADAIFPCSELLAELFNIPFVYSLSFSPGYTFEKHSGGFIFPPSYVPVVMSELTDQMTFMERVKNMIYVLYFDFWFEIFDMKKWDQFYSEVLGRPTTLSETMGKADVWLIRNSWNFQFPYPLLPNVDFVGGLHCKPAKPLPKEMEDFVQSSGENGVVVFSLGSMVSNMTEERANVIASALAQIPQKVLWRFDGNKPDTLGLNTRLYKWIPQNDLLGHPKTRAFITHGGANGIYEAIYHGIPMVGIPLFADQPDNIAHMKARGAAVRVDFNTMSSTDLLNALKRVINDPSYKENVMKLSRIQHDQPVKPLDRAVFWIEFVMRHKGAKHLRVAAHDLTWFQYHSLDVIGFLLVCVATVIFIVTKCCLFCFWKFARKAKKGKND

[10] = molecular target: T3, UDP-glucuronosyltransferase 1A7 (Homo sapiens, UniProt Q9HAW7); assay: Drug metabolism assessed as human UGT1A7-mediated N-glucuronide-triclocarban formation expressed in baculovirus infected insect sf9 cells incubated for 5 mins prior to UDPGA addition measured after 5 to 30 mins by LC-UV analysis; format: ADME; method in brief: as §4
T3 sequence (Q9HAW7 whole entry): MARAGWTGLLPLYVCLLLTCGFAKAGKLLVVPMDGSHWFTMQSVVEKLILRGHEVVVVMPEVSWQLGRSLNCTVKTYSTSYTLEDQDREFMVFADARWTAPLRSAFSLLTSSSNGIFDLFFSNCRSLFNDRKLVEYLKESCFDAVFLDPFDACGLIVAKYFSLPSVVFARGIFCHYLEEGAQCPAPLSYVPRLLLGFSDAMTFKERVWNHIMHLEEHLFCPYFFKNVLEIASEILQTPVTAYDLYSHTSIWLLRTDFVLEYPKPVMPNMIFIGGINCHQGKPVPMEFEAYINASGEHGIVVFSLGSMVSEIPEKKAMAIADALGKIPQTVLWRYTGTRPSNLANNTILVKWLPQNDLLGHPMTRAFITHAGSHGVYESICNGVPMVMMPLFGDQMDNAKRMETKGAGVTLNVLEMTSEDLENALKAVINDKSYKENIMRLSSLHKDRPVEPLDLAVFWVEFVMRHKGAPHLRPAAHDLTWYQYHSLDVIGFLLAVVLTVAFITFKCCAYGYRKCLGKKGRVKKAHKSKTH

[11] = test system: Liver microsome; assay: Drug metabolism in Sprague-Dawley rat liver microsomes assessed as N-glucuronide-triclocarban formation incubated for 5 mins prior to UDPGA addition measured after 5 to 30 mins by LC-UV analysis; format: ADME; method in brief: as §4

Row | Structure (SMILES) | Vmax [1] [nmol/min/mg] | Km at 0.5 h [2] [µM] | CLH [3] [µL/min/mg] | Drug excretion [4] | Drug metabolism [5] | Drug metabolism [6] | Drug excretion [7] | Drug excretion [8] | Drug metabolism [9] | Drug metabolism [10] | Drug metabolism [11]
1 | O=C(Nc1ccc(Cl)c(Cl)c1)Nc1ccc(Cl)cc1O | 9.42 | 3.29 | 1740 | – | – | – | – | – | – | – | –
2 | O=C(Nc1ccc(Cl)cc1)Nc1ccc(Cl)c(Cl)c1 [TRICLOCARBAN] | – | – | – | metabolite_detected | metabolite_detected | metabolite_not_detected | metabolite_detected | metabolite_detected | metabolite_not_detected | metabolite_not_detected | metabolite_not_detected
